# Published values pooled from the literature.
Structure (SMILES),test,setting,chromatographic logD
CC1=C(C#N)[C@@H](c2ccc(C#N)cc2)NC(=O)N1c1cccc(C(F)(F)F)c1,HPLC,pH 7.5,2.8
"CO[C@H](C(=O)N1Cc2c(-c3ccc(C(=O)N4CCCc5ccccc54)cn3)cnn2C[C@H]1C(C)C)c1cnn(C)c1 (single isomer, unassigned)",HPLC,pH 7.4,3.1
CCn1cnnc1C1CCN(C(=O)c2cn3ccc(C)cc3n2)CC1,,pH 7.4,1.2
CCOC(=O)C1=C(C)N/C(=C/c2cc(CC)n(-c3ccccc3C(F)(F)F)c2CC)C1=O,HPLC,pH 7.4,3.6
C[C@H](C(=O)N1Cc2c(-c3ccc(C(=O)N4CCCc5ccccc54)cc3)cnn2C[C@H]1C)c1ccccc1,HPLC,pH 7.4,5.2
CC(C)(C)C1=CC(=NNc2ccc([N+](=O)[O-])cc2[N+](=O)[O-])C=C(C(C)(C)C)C1=O,HPLC,pH 7.4,> 5.3
CCOC(=O)C1=C(C)N/C(=C/c2cc(C)n(-c3ccncc3)c2C)C1=O,HPLC,pH 7.4,1.9
CC1=C(C#N)[C@@H](c2ccc(C#N)cc2S(C)(=O)=O)N(C)C(=O)N1c1cccc(C(F)(F)F)c1,HPLC,pH 7.5,3
CCn1c(-c2nc3ccc(C(=O)N4CCCC(N)C4)cc3n2C)cc2ccccc21 (stereo not drawn),HPLC,pH 7.4,3
CCOC(=O)C1=C(C)N/C(=C/c2cc(C)n(-c3ccc(CN4CCOCC4)cc3)c2C)C1=O,HPLC,pH 7.4,2.5
O=C(Nc1ccnc(C(F)(F)F)c1)Nc1cccc2c1OC(F)(F)O2,HPLC,pH 7.4,3.6
COc1cc(Cl)c(C(=O)N[C@@H](CN[C@H]2CC[C@@H](N)CC2)Cc2ccc(C#N)cc2)cc1-c1ccc(CN[C@H](C)c2ccc(C)cc2)o1,HPLC,pH 7.5,2.9
CC(C)[C@@H]1Cn2ncc(-c3ccc(C(=O)N4CCCc5ccccc54)cc3)c2CN1C(=O)Cc1ccccc1,HPLC,pH 7.4,5.3
O=C(Nc1ccccc1C(=O)NC1CC1)c1cccc(N2CCCC2=O)c1,,pH 7.4,4
Nc1cccc2c1CN(C1CCC(=O)NC1=O)C2=O (stereo not drawn),HPLC,pH 7.4,-0.4
CCOC(=O)C1=C(C)N/C(=C/c2ccn(-c3ccccc3C(F)(F)F)c2)C1=O,HPLC,pH 7.4,3
"CO[C@@H](C(=O)N1Cc2c(-c3ccc(C(=O)N4CCCc5ccccc54)cc3)cnn2C[C@H]1C(C)C)c1cnn(C)c1 (single isomer, unassigned)",HPLC,pH 7.4,4.1
CCOC(=O)C1=C(C)N/C(=C/c2cc(C)n(-c3ccc(SC(F)(F)F)cc3)c2C)C1=O,HPLC,pH 7.4,3.8
CC(=O)Nc1nc(-c2c(F)cccc2F)cs1,,pH 7.4,3.7
CC1=C(C(N)=O)C(=O)/C(=C\c2cc(C)n(-c3ccccc3C(F)(F)F)c2C)N1,HPLC,pH 7.4,2.8
Cc1cc(NC(=O)Nc2ccc3c(c2)OC(F)(F)O3)cc(C(F)(F)F)n1,HPLC,pH 7.4,4.3
